Results: ChEMBL document CHEMBL2331102 (Bioorg Med Chem, 2013)
Values after ≈ are worked out from the molar mass of the structure shown. Active and inactive are the calls of the source. The calls are words filed in the database; no cut-off is given here.

What was measured:
Trypanosoma cruzi [1] = experiment: Antitrypanosomal activity against Trypanosoma cruzi Tulahuen TcVI infected in Swiss mouse model of Chagas disease assessed as increase in host survival at 50 mg/kg once daily for 5 consecutive days through oral gavage starting on day 8 post infection measured 14 days post infection; assay type: functional, organism-based; design: dose 50 mg/kg
In short: (§1)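 Female Swiss mice (n = 5 per group) were infected with 25,000 blood-form T. cruzi Tulahuen TcVI trypomastigotes and dosed orally by gavage once daily for 5 days from day 8 pi.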

Trypanosoma cruzi [2] = experiment: Antitrypanosomal activity against Trypanosoma cruzi Tulahuen TcVI infected in Swiss mouse model of Chagas disease assessed as increase in host survival at 100 mg/kg once daily for 5 consecutive days through oral gavage starting on day 8 post infection measured 14 days post infection; assay type: functional, organism-based; design: dose 100 mg/kg; in short: as §1
Trypanosoma cruzi [3] = experiment: Antitrypanosomal activity against Trypanosoma cruzi Tulahuen TcVI infected in Swiss mouse model of Chagas disease assessed as increase in host survival at 20 mg/kg once daily for 5 consecutive days through oral gavage starting on day 8 post infection measured 14 days post infection; assay type: functional, organism-based; design: dose 20 mg/kg; in short: as §1
Trypanosoma cruzi [4] = experiment: Antitrypanosomal activity against Trypanosoma cruzi Tulahuen TcVI infected in Swiss mouse model of Chagas disease assessed as decrease in blood parasitemia level at 50 mg/kg once daily for 5 consecutive days through oral gavage starting on day 8 post infection measured 14 days post infection; assay type: functional
In short: (§2)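 Female Swiss mice (n = 5 per group) were infected with 25,000 blood-form T. cruzi Tulahuen TcVI trypomastigotes. From day 8 post-infection, they received once-daily oral gavage for 5 consecutive days. Blood trypomastigotes/mL were counted on days 8, 9, 12 and 14 pi, and efficacy was taken as decreased parasitemia versus vehicle-treated mice on day 14.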

Trypanosoma cruzi [5] = experiment: Antitrypanosomal activity against Trypanosoma cruzi Tulahuen TcVI infected in Swiss mouse model of Chagas disease assessed as decrease in blood parasitemia level at 100 mg/kg once daily for 5 consecutive days through oral gavage starting on day 8 post infection measured 14 days post infection; assay type: functional; in short: as §2
L6 = experiment: Cytotoxicity against rat L6 cells after 72 hrs by Alamar Blue assay; assay type: cell-based; details: L6, 72 h
In short: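 Counter-screen for cytotoxicity in uninfected L6 rat skeletal muscle myoblasts, with IC50 recorded in µM.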

Trypanosoma cruzi [6] = experiment: Antitrypanosomal activity against Trypanosoma cruzi Tulahuen TcVI extracellular trypomastigotes forms transfected with beta-galactosidase gene infected in rat L6 cells assessed as inhibition of parasite growth after 4 days; assay type: functional, organism-based; details: L6, 96 h
In short: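 L6 rat skeletal myoblasts were infected with extracellular trypomastigotes of β-galactosidase-transfected T. cruzi Tulahuen TcVI. After 48 h to establish infection, compound was added and incubation continued 4 days, exposing trypomastigote and intracellular amastigote forms.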

CYP3A4/5 = CYP3A4/5 (Homo sapiens, UniProt P08684+P20815); experiment: Inhibition of CYP3A4/5 in human liver microsomes assessed as reduction in testosterone-beta-hydroxylation; assay type: ADME, Microsome; details: probe testosterone
In short: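 CYP3A4 inhibition measured as inhibition of testosterone β-hydroxylation, reported as IC50 (µM).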

[7] = Selectivity index, ratio of IC50 for rat L6 cells to IC50 for Trypanosoma cruzi Tulahuen TcVI extracellular trypomastigotes forms; assay type: toxicity, cell-based; details: read-out: Ratio IC50
In short: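 Ratio of the L6 myoblast cytotoxicity IC50 to the IC50 against β-galactosidase-expressing T. cruzi Tulahuen TcVI.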

Trypanosoma cruzi [8] = experiment: Antitrypanosomal activity against Trypanosoma cruzi Tulahuen TcVI infected in Swiss mouse model of Chagas disease assessed as decrease in blood parasitemia level at 20 mg/kg once daily for 5 consecutive days through oral gavage starting on day 8 post infection measured 14 days post infection; assay type: functional; design: scale not given: the % may be the effect or the level left; in short: as §2
[9] = Kinetic solubility of the compound at pH 6.5 phosphate buffer by nephelometric analysis; assay type: physicochemical; details: read-out: Kinetic_solubility
In short: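 Kinetic solubility in phosphate buffer at pH 6.5, determined by nephelometry and reported in µg/mL.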

[10] = Apparent half life in Swiss mouse at 20 to 100 mg/kg, po; assay type: ADME, organism-based; design: dose 20-100 mg/kg, route oral; details: in vivo, read-out: t1/2(app) (converted)
In short: (§3)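 Non-infected male Swiss outbred mice received single oral gavage doses of 20, 50 and 100 mg/kg. […] Full-scan LC-MS was run on selected plasma samples to identify metabolites.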

Mus musculus [11] = experiment: AUC (0 to 7.5 hrs) in Swiss mouse at 100 mg/kg, po; assay type: ADME, organism-based, Plasma; design: time < 7.5 hr, dose 100 mg/kg, route oral; details: in vivo; in short: as §3
Mus musculus [12] = experiment: AUC (0 to 7.5 hrs) in Swiss mouse at 20 mg/kg, po; assay type: ADME, organism-based, Plasma; design: time < 7.5 hr, dose 20 mg/kg, route oral; details: in vivo; in short: as §3
Mus musculus [13] = experiment: AUC (0 to 7.5 hrs) in Swiss mouse at 50 mg/kg, po; assay type: ADME, organism-based, Plasma; design: time < 7.5 hr, dose 50 mg/kg, route oral; details: in vivo; in short: as §3
Mus musculus [14] = experiment: Toxicity in Swiss mouse at 20 to 100 mg/kg, po; assay type: organism-based; design: dose 20-100 mg/kg, route oral; details: in vivo; in short: as §3
[15] = Tmax in Swiss mouse at 20 to 100 mg/kg, po; assay type: ADME, organism-based; design: dose 20-100 mg/kg, route oral; details: in vivo; in short: as §3

Row | SMILES | Activity (Trypanosoma cruzi [1]) | Activity (Trypanosoma cruzi [2]) | Activity (Trypanosoma cruzi [3]) | Activity (Trypanosoma cruzi [4]) | Activity (Trypanosoma cruzi [5]) | IC50 (L6) | IC50 (Trypanosoma cruzi [6]) | Activity (Trypanosoma cruzi [8]) | half-life [10] | AUC (Mus musculus [11]) | AUC (Mus musculus [12]) | AUC (Mus musculus [13]) | Activity (Mus musculus [14]) | Tmax [15] | further results
1 | CS(=O)(=O)N1CCN(C(c2cccnc2)c2ccc(Cl)cc2F)CC1 (stereo not given) [listing 1 of 2 here] | Active | Active | Active |  |  |  |  |  |  |  |  |  |  |  | 
2 | CC[C@@H]([C@H](C)O)n1ncn(-c2ccc(N3CCN(c4ccc(OC[C@@H]5CO[C@@](Cn6cncn6)(c6ccc(F)cc6F)C5)cc4)CC3)cc2)c1=O [POSACONAZOLE] | Active | Active |  | Active | Active | > 100000 nM | 0.7 nM |  |  |  |  |  |  |  | 
3 | CS(=O)(=O)N1CCN(C(c2cccnc2)c2ccc(Cl)cc2F)CC1 (stereo not given) [listing 2 of 2 here] |  |  |  | 95% | 96% | > 100000 nM | 35 nM | 73% |  |  |  |  |  |  | IC50 (CYP3A4/5): 1300 nM; selectivity ratio [7]: > 100; solubility kinetic [9]: 12.5 µg/mL (≈ 32.6 µM)
4 | CC(=O)N1CCN(C(c2ccc(Cl)cc2)c2cccnc2)CC1 (stereo not given) | Active | Active | Active | inactive | inactive |  |  | inactive |  |  |  |  |  |  | 
5 | CC(=O)N1CCN(C(c2ccc(Cl)cc2)c2cccnc2)CC1.O=C(O)CC(O)(CC(=O)O)C(=O)O (stereo not given) |  |  |  |  |  |  |  |  | 102 min | 9.4 µM·h | 2.3 µM·h | 6.2 µM·h | Non-toxic | 15 min | 
6 | CS(=O)(=O)N1CCN(C(c2cccnc2)c2ccc(Cl)cc2F)CC1.O=C(O)CC(O)(CC(=O)O)C(=O)O (stereo not given) |  |  |  |  |  |  |  |  | 126 min | 43.7 µM·h | 7.2 µM·h | 60.2 µM·h | Non-toxic | 15 min | 
